The values that follow come from ChEMBL document CHEMBL4382263, “Spirostaphylotrichin X from a Marine-Derived Fungus as an Anti-influenza Agent Targeting RNA Polymerase PB2” (J Nat Prod, 2018).

Assay [1] has as its system Influenza A virus. As to the kind of experiment: Antiviral activity against Influenza A virus (A/PR/8/34(H1N1)) harboring neuraminidase H274Y mutant infected in MDCK cells assessed as reduction in virus-induced cytopathic effect by MTT assay. The assay is classed as functional, organism-based, A/Puerto Rico/8/1934(H1N1). In short, it runs like this:
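MTT-based cytopathic-effect reduction assay in MDCK cells. Run in triplicate; IC50 reported as mean ± SD.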
(Protection from cytopathic effect is a common read-out in antiviral testing.)

For assay [2], the system named is Influenza A virus (A/Puerto Rico/8/1934(H1N1)). As to the kind of experiment: Inhibition of RNA polymerase in Influenza A virus (A/PR/8/34(H1N1)) infected in human 293T cells harboring pPol1-Fluc at 10 uM after 24 hrs by luciferase reporter gene assay. The assay is classed as cell-based. Summed up:
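293T cells transfected with 50 ng pPolI-Fluc reporter. After 5 h, infected with PR8 at different titres for 1 h. Then given DMEM/10% FBS with 10 μM compound or 0.1% DMSO; luciferase measured in lysates after 24 h.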
On the technique in general: A reporter such as luciferase makes a cellular process visible.

Activity calls are given as the source filed them. The calls are words filed in the database; no cut-off is given here.

Regarding `CC/C=C1/C=CC(=O)[C@@H](O)[C@]12C(=O)N(OC)[C@@](C)(OC)[C@@H]2O`, the IC50 (in general, the concentration needed to halve the response being measured) in assay [1] worked out at 1200 nM. Moreover, in assay [2], the inhibition result was “Active”.
